In PubChem BioAssay:
Calls of active or inactive are those of the source.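 How the source made its calls, unless noted: active means NADPH fluorescence slope more negative than the mean of all samples by about 3 SD, 99.7% confidence; inactive means the rest.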

Key:
[1] = inhibitors of TNFa-induced NFkB p65 translocation, primary screen, imaging, HUVEC, MLSMR starter and 10KST1 sets (AID 438;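 active means inhibition above 20% together with a positive visual image hit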;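 further: compound added about 3h40 before a 20 min TNFalpha stimulation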;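 on inhibition: signal is the nuclear over cytoplasmic p65 intensity ratio per well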); details: HUVEC TNFa-induced p65 nuclear translocation; cell count: measured here: nuclei count (cytotoxicity indicator), at 2.08 µM; inhibition: at 2 µM, stronger effect = higher value, 0% TNFa-plus-vehicle, 100% no-TNFa wells
[2] = endothelial E-selectin expression blockers – imaging, HUVEC, immunofluorescence, MLSMR starter and 10KST1 sets, primary screen (AID 487;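 active means visually confirmed hit in the image check and inhibition above 20%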;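 on inhibition: signal is fraction of cell area covered by stained E-selectin grains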;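 on nuclei count: 100% = median nuclei count of all wells on the same plate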); details: HUVEC TNFalpha-induced E-selectin immunofluorescence imaging, at 2 µM; inhibition: stronger effect = higher value; nuclei count: measured here: cell number, toxicity
[3] = Primary imaging screen for DUSP6 inhibitors that restore phospho-Erk in transfected HeLa cells, chemical complementation (AID 609;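 active means compounds giving at least 50% inhibition in the cell-based MKP-3 phosphatase rescue imaging test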;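 on inhibition: phospho-Erk level distribution per well compared with pooled transfected vehicle control wells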); details: HeLa MKP-3 transfected, phospho-Erk imaging KS statistic, at 10 µM, cells stimulated with TPA for 15 min
[4] = biological target: Dual specificity protein phosphatase 6 (Homo sapiens) (UniProt Q16828); assay: as above; details: HeLa MKP-3 transfected, phospho-Erk imaging KS statistic; at 10 µM; stronger effect = higher value; cells stimulated with TPA for 15 min
[5] = biological target: Voltage-gated potassium channel subunit beta-2 (Rattus norvegicus) (UniProt P62483); assay: inhibitors of rat Kvbeta2 reductase activity – biochemical, NADPH fluorescence, primary screen (AID 622;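 active means fluorescence slope higher than the sample average by over 3 SD, cut at about -0.22 in these data, passing the limit was not always enough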;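 further: slope of raw intensity against log time taken from 70 to 1610 s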); details: recombinant KvBeta, 4-cyanobenzaldehyde reduction, at 10 µM, stronger effect = higher value
[6] = biological target: Voltage-gated potassium channel subunit beta-2 (Rattus norvegicus) (UniProt P62483); assay: enhancers of rat Kvbeta2 NADPH turnover – biochemical, NADPH fluorescence, primary screen (AID 623); details: Recombinant KvBeta, NADPH fluorescence decrease slope, 10 min; at 10 µM; stronger effect = lower value;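 further: fluorescence intensity change per second fitted from 20 to 320 s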
[7] = biological target: Alpha-2C adrenergic receptor (Homo sapiens) (UniProt P18825); assay: compounds altering alpha2C-coupled GIRK flux – cell-based, HEK293 alpha2C/GIRK1/2, thallium flux, primary screen (AID 624;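 active means fluorescence slope after compound addition differing from the mean of all screened samples at 99.7% confidence, in either direction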;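 further: slope of fluorescence ratio to pre-addition baseline per second over 15 to 24 s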); details: thallium flux BTC fluorescence, at 10 µM, actives lie on both sides
[8] = inhibitors of larval lipid processing in zebrafish, primary screen, whole organism, PED6 fluorescence, gall bladder and intestine (AID 686;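 active means a full or partial loss of lipid-probe fluorescence in the fish gall bladder, intestine or both, judged by eye; inactive means no fluorescence loss, or compound toxic to the fish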;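 further: larvae 5 to 7 days old with five fish per well; signal comes from phospholipase A2 cleavage of quenched PED6 carried via bile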); details: Zebrafish larvae PED6 lipid processing, fluorescence scoring; screened at 20 µM (by protocol)
Method in brief: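 Incubation: overnight exposure of larvae to compound plus PED6 / Test system: live zebrafish larvae aged 5-7 days, whole organism / Amount: 5 larvae per well / Read-out basis: visual per-well fluorescence inhibition score / Signal: visual fluorescence microscopy scoring of gall bladder, gut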

[9] = loss of swimming-algae plug formation – whole organism, Chlamydomonas reinhardtii, WT vs cilia-less mutant, absorbance, 96-well, primary screen (AID 463189;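 active means inhibition at or above 50% relative to wild type and mutant plate controls; inactive means inhibition below 50%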;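 further: 0% = wild type cc124 cells in DMSO and 100% = ciliumless bld1 mutant cells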); details: Chlamydomonas reinhardtii gravitaxis, OD600 absorbance, 2 days; at 10 µM; stronger effect = higher value
[10] = measured here: cell density z-score
[11] = measured here: nuclear c-Myc green intensity z-score
[12] = measured here: nuclear pErk red intensity z-score, stronger effect = higher value

Chain of Voltage-gated potassium channel subunit beta-2 (Rattus norvegicus) (P62483 whole entry, looked up): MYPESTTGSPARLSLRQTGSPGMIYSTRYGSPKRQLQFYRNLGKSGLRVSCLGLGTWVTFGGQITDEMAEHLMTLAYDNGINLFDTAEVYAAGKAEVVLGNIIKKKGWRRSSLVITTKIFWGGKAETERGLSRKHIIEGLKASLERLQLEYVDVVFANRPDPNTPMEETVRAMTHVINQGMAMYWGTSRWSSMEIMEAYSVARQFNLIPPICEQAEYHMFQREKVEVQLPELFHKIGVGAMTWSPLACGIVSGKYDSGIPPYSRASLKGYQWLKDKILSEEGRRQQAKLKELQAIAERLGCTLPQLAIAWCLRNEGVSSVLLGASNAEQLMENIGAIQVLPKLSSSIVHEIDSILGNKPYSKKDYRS
Chain of Dual specificity protein phosphatase 6 (Homo sapiens) (Q16828 whole entry, looked up): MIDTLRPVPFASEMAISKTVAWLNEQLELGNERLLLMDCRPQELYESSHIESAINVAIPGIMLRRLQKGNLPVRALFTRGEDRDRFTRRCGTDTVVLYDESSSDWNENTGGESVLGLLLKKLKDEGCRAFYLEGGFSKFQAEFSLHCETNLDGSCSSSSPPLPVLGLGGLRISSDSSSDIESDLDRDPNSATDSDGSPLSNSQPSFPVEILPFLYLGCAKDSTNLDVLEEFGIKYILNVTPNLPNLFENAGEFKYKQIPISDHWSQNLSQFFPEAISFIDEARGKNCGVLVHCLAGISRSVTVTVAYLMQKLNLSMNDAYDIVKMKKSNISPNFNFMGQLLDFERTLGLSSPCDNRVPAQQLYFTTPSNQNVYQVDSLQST
Chain of Alpha-2C adrenergic receptor (Homo sapiens) (P18825 whole entry, looked up): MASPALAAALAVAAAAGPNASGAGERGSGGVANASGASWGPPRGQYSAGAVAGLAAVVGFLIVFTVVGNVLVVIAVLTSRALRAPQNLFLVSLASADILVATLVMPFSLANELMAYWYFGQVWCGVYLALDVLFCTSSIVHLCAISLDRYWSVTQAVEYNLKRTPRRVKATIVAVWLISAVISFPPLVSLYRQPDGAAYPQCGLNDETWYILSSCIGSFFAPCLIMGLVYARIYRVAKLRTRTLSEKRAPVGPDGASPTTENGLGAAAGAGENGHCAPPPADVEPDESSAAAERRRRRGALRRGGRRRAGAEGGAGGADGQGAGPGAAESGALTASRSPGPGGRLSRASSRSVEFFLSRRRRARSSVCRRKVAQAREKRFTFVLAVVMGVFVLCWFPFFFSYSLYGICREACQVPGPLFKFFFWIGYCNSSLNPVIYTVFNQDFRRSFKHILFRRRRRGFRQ

For `C[C@@H]1C[C@H](Nc2ccccc2)c2ccccc2N1C(=O)c1cccnc1`, the cell count [1] was 539, the inhibition [1] was -1.7% (inactive) and the inhibition [2] was 3.9% (inactive). The nuclei count [2] was 159%, the z-score [3, 10] was 2.9 and the z-score [3, 11] was -1.02. The z-score [3, 12] was 0.461, the inhibition [4] was 25.7% (inactive) and the fluorescence slope [5] was -0.265 (inactive). For the same molecule, the NADPH fluorescence slope [6] was 6.9e-06 (inactive), the slope [7] was 0.00503 (inactive) and the outcome [8] was “inactive”. For the same molecule, the inhibition [9] was 0.503% (inactive).
With `CCOC(=O)CC1=NC(=O)CS1` the cell count [1] was 636, the inhibition [1] was -20.6% (inactive) and the inhibition [2] was -40.7% (inactive). For the same molecule, the nuclei count [2] was 179%, the z-score [3, 10] was -0.153 and the z-score [3, 11] was -1.04. For the same molecule, the z-score [3, 12] was 1.51, the inhibition [4] was -5.62% (inactive) and the fluorescence slope [5] was -0.455 (inactive). For the same molecule, the NADPH fluorescence slope [6] was -5.7e-05 (inactive), the slope [7] was 0.00579 (inactive) and the outcome [8] was “inactive”. For the same molecule, the inhibition [9] was 11.6% (inactive).
In the case of `Cc1cccc(C)c1OCC(O)CNS(=O)(=O)c1ccccc1C(=O)N1CCCCC1` (centres undefined), the cell count [1] is reported as 512, the inhibition [1] is reported as 5.4% (inactive) and the inhibition [2] is reported as -148% (inactive). It also gave a nuclei count [2] of 171%, a z-score [3, 10] of -0.797 and a z-score [3, 11] of 2.33. For the same molecule, the z-score [3, 12] was 0.877, the inhibition [4] was -3.95% (inactive) and the fluorescence slope [5] was -0.36 (inactive). For the same molecule, the NADPH fluorescence slope [6] was -7e-05 (inactive), the slope [7] was 0.00455 (inactive) and the outcome [8] was “inactive”. For the same molecule, the inhibition [9] was -6.87% (inactive).
With `Clc1ccccc1-c1nnc2sc(-c3ccco3)nn12` the cell count [1] was 568, the inhibition [1] was -10.6% (inactive) and the inhibition [2] was 37.2% (inactive). The nuclei count [2] was 88.5%, the z-score [3, 10] was -0.391 and the z-score [3, 11] was -0.433. The z-score [3, 12] was 1.6, the inhibition [4] was 4.72% (inactive) and the fluorescence slope [5] was -0.43 (inactive). The NADPH fluorescence slope [6] was -4.6e-05 (inactive), the slope [7] was 0.00572 (inactive) and the outcome [8] was “inactive”. The inhibition [9] was 85.1% (active).
In the case of `CCOC(=O)c1ccc(N=CC2=C(O)CC(c3ccco3)CC2=O)cc1` (centres undefined), the cell count [1] is reported as 411, the inhibition [1] is reported as -17.7% (inactive) and the inhibition [2] is reported as -249% (inactive). For the same molecule, the nuclei count [2] was 188%, the z-score [3, 10] was 1.91 and the z-score [3, 11] was -1.05. The z-score [3, 12] was 0.242, the inhibition [4] was 16% (inactive) and the fluorescence slope [5] was -0.351 (inactive). The NADPH fluorescence slope [6] was -1.6e-05 (inactive), the slope [7] was 0.00521 (inactive) and the outcome [8] was “inactive”. For the same molecule, the inhibition [9] was 1.78% (inactive).
For `Cc1ccc(S(=O)(=O)c2cc3c(=O)n4ccccc4nc3n(C)c2=N)cc1`, the cell count [1] was 563, the inhibition [1] was -16.4% (inactive) and the inhibition [2] was -78% (inactive). It also gave a nuclei count [2] of 162%, a z-score [3, 10] of 0.476 and a z-score [3, 11] of -0.181. The z-score [3, 12] was 0.227, the inhibition [4] was -16.8% (inactive) and the fluorescence slope [5] was -0.453 (inactive). For the same molecule, the NADPH fluorescence slope [6] was -3.3e-05 (inactive), the slope [7] was 0.00439 (inactive) and the outcome [8] was “inactive”. The inhibition [9] was 1.37% (inactive).
In the case of `COc1ccc(-c2nn3c(-c4ccccn4)nnc3s2)cc1OC`, the cell count [1] is reported as 638, the inhibition [1] is reported as -8.9% (inactive) and the inhibition [2] is reported as 36.9% (inactive). For the same molecule, the nuclei count [2] was 169%, the z-score [3, 10] was 0.845 and the z-score [3, 11] was -0.297. For the same molecule, the z-score [3, 12] was -0.421, the inhibition [4] was -2.47% (inactive) and the fluorescence slope [5] was -0.407 (inactive). For the same molecule, the NADPH fluorescence slope [6] was -0.000141 (inactive), the slope [7] was 0.00665 (inactive) and the outcome [8] was “inactive”. The inhibition [9] was 22% (inactive).
In the case of `CCCCNC(=O)N1CCOCCOCCN(C(=O)NCCCC)CCOCCOCC1`, the cell count [1] is reported as 546, the inhibition [1] is reported as -15.4% (inactive) and the inhibition [2] is reported as -120% (inactive). The nuclei count [2] was 144%, the z-score [3, 10] was 1.2 and the z-score [3, 11] was -1.56. The z-score [3, 12] was 0.0473, the inhibition [4] was 3.97% (inactive) and the fluorescence slope [5] was -0.526 (inactive). For the same molecule, the NADPH fluorescence slope [6] was -2.2e-05 (inactive), the slope [7] was 0.00599 (inactive) and the outcome [8] was “inactive”. For the same molecule, the inhibition [9] was 17.8% (inactive).
In the case of `CC(=O)Nc1cccc(NC(=O)CSc2nc(C)c(C)c(C)c2C#N)c1`, the cell count [1] is reported as 546, the inhibition [1] is reported as -8.2% (inactive) and the inhibition [2] is reported as 28% (inactive). It also gave a nuclei count [2] of 174%, a z-score [3, 10] of 0.636 and a z-score [3, 11] of 0.622. The z-score [3, 12] was -1.1, the inhibition [4] was -4.27% (inactive) and the fluorescence slope [5] was -0.4 (inactive). The NADPH fluorescence slope [6] was -9.2e-06 (inactive), the slope [7] was 0.0055 (inactive) and the outcome [8] was “inactive”. For the same molecule, the inhibition [9] was -2.25% (inactive).
For `N#CCCN(CCC#N)c1nnc(-c2ccccc2)s1`, the cell count [1] was 391, the inhibition [1] was -3.1% (inactive) and the inhibition [2] was -60.9% (inactive). For the same molecule, the nuclei count [2] was 159%, the z-score [3, 10] was 1.49 and the z-score [3, 11] was 1.59. For the same molecule, the z-score [3, 12] was -1.79, the inhibition [4] was 17% (inactive) and the fluorescence slope [5] was -0.384 (inactive). For the same molecule, the NADPH fluorescence slope [6] was -3.6e-05 (inactive), the slope [7] was 0.00496 (inactive) and the outcome [8] was “inactive; toxic”. The inhibition [9] was 27.2% (inactive).
In the case of `N#CCCSCc1ccc(OCC(=O)O)cc1`, the cell count [1] is reported as 547, the inhibition [1] is reported as -22.2% (inactive) and the inhibition [2] is reported as -141% (inactive). It also gave a nuclei count [2] of 138%, a z-score [3, 10] of 0.922 and a z-score [3, 11] of -1.08. For the same molecule, the z-score [3, 12] was 0.0284, the inhibition [4] was 5.95% (inactive) and the fluorescence slope [5] was -0.488 (inactive). The NADPH fluorescence slope [6] was -9.2e-05 (inactive), the slope [7] was 0.00635 (inactive) and the outcome [8] was “inactive”. The inhibition [9] was 2.45% (inactive).
For `O=C(c1ccco1)N1CCN(c2ncnc3c2[nH]c2ccccc23)CC1`, the cell count [1] was 462, the inhibition [1] was 0.3% (inactive) and the inhibition [2] was -18.4% (inactive). For the same molecule, the nuclei count [2] was 138%, the z-score [3, 10] was 1.15 and the z-score [3, 11] was 0.243. The z-score [3, 12] was 0.509, the inhibition [4] was 0.671% (inactive) and the fluorescence slope [5] was -0.359 (inactive). For the same molecule, the NADPH fluorescence slope [6] was -1.6e-05 (inactive), the slope [7] was 0.00516 (inactive) and the outcome [8] was “inactive”. For the same molecule, the inhibition [9] was -4.22% (inactive).
For `CN(C)c1ccc(-c2nn3c(-c4ccc(Cl)cc4)nnc3s2)cc1`, the cell count [1] was 615, the inhibition [1] was -7.8% (inactive) and the inhibition [2] was -183% (inactive). The nuclei count [2] was 147%, the z-score [3, 10] was 0.167 and the z-score [3, 11] was -0.869. For the same molecule, the z-score [3, 12] was -2.02, the inhibition [4] was 19.1% (inactive) and the fluorescence slope [5] was -0.409 (inactive). The NADPH fluorescence slope [6] was -0.000319 (inactive), the slope [7] was 0.00702 (inactive) and the outcome [8] was “inactive”. For the same molecule, the inhibition [9] was 14.6% (inactive).
